Assay results as given in ChEMBL document CHEMBL2346611, “Preliminary structure-activity relationships and biological evaluation of novel antitubercular indolecarboxamide derivatives against drug-susceptible and drug-resistant Mycobacterium tuberculosis strains” (J Med Chem, 2013).
Converted amounts (≈) assume the structure as drawn. The source made the active and inactive calls. The rule behind the calls is not given here.

How the values were obtained:
[1] = system: Mycobacterium tuberculosis; assay: Antitubercular activity against Mycobacterium tuberculosis H37Rv by microplate Alamar Blue assay; assay type: functional
Outline: (§1)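 Mycobacterium tuberculosis strains were used: H37Rv, and clinical strains from KwaZulu-Natal (MDR KZN494 and V2475; XDR TF274 and R506). Growth was read by microplate Alamar Blue assay. MIC is the lowest drug concentration giving at least a 90% reduction of the bacterial growth signal. Values are the average of three individual measurements.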

[2] = system: Mycobacterium tuberculosis; assay: Antitubercular activity against Mycobacterium tuberculosis H37Rv; assay type: functional; outline: as §1
[3] = Selectivity index, ratio of IC50 for african green monkey vero cells to MIC90 for Mycobacterium tuberculosis H37Rv; assay type: functional
[4] = system: Mycobacterium tuberculosis; assay: Antitubercular activity against Mycobacterium tuberculosis H37Rv in 300 mg/kg, po dosed Balb/c mouse serum measured after 7 days by serum inhibition titration based microplate Alamar Blue assay; assay type: functional, organism-based; design: dose 300 mg/kg
Outline: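 Six-week-old female BALB/c mice got a single oral gavage of 100 or 300 mg/kg, ground to a suspension in 0.5% carboxymethyl cellulose. Controls were isoniazid 10 mg/kg and vehicle. Cardiac blood was taken at 15, 30 and 60 min and serum separated. Serum was two-fold serially diluted, 10^4 CFU H37Rv added, incubated 7 days and read by MABA.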

[5] = system: Mycobacterium tuberculosis; assay: Antitubercular activity against drug-susceptible Mycobacterium tuberculosis V4207 by microplate Alamar Blue assay; assay type: functional
Vero = assay: Cytotoxicity against african green monkey Vero cells by microplate Alamar Blue assay; assay type: cell-based; settings: Chlorocebus sabaeus
Outline: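 Cytotoxicity was measured on Vero cells in microplate Alamar Blue assay format.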

[6] = system: Mycobacterium tuberculosis; assay: Antitubercular activity against Mycobacterium tuberculosis H37Rv after 21 days by spectrophotometric analysis; assay type: functional; settings: 504 h
[7] = system: Mycobacterium tuberculosis; assay: Ratio of isoniazid MIC to compound MIC for Mycobacterium tuberculosis H37Rv; assay type: functional

Compound | MIC90 [1] [µM] | further results
Cc1cc(C)c2c(C(=O)NC3CCCCCCC3)c[nH]c2c1 | 200 (≈ 59.7 µg/mL) | –
COc1nc2ccc(Br)cc2cc1[C@@H](c1ccccc1)[C@@](O)(CCN(C)C)c1cccc2ccccc12 [BEDAQUILINE] | – | MIC90 [2]: 0.05 µM (≈ 0.0278 µg/mL)
O=C(NC1CCCCC1)c1cc2ccccc2[nH]1 | > 528 | –
O=C(NC12CC3CC(CC(C3)C1)C2)c1cc2ccc(O)cc2[nH]1 | 13 (≈ 4.04 µg/mL) | –
Cc1cc(C)c2cc(C(=O)NC3CCCCCC3)oc2c1 | 56 (≈ 16 µg/mL) | –
COc1cc2[nH]c(C(=O)NC34CC5CC(CC(C5)C3)C4)cc2cn1 | 1.5 (≈ 0.488 µg/mL) | –
NNC(=O)c1ccncc1 [ISONIAZID] | 0.29 (≈ 0.0398 µg/mL) | –
CCCCCCNC(=O)c1cc2c(C)cc(C)cc2o1 | 59 (≈ 16.1 µg/mL) | –
Cc1cc(C)c2cc(C(=O)NC3CCCCCCC3)[nH]c2c1 | 0.013 (≈ 0.00388 µg/mL) | Selectivity Index [3]: 4100; Activity [4]: Active; MIC90 [5]: 0.026 µM (≈ 0.00776 µg/mL); IC50 (Vero): 54 µM
O=C(NC1CCCCCC1)c1cc2c(F)cc(F)cc2[nH]1 | 0.86 (≈ 0.251 µg/mL) | –
Cc1cc(C)c2cc(C(=O)NC3CCN(C(C)C)CC3)[nH]c2c1 | 204 (≈ 63.9 µg/mL) | –
Cc1cc(C)c2cc(C(=O)NC3CCCCCCC3)oc2c1 | 27 (≈ 8.08 µg/mL) | –
Cc1cc(C)c2cc(C(=O)Nc3ccc(C)c(F)c3)[nH]c2c1 | 1.7 (≈ 0.504 µg/mL) | IC50 (Vero): > 200 µM
Cc1cc(C)c2cc(C(=O)NC3CCCCC3)n(C)c2c1 | 450 (≈ 128 µg/mL) | –
Cc1cc(C)c2cc(C(=O)NC3CCCCC3)[nH]c2c1 | 0.93 (≈ 0.251 µg/mL) | MIC90 [5]: 0.93 µM (≈ 0.251 µg/mL); IC50 (Vero): > 200 µM
Cc1cc(C)c2cc(C(=O)NC3C4CC5CC(C4)CC3C5)[nH]c2c1 (stereo not given) | 0.012 (≈ 0.00387 µg/mL) | Selectivity Index [3]: >16600; Activity [4]: inactive; IC50 (Vero): > 200 µM
COc1ccc2cc(C(=O)NC34CC5CC(CC(C5)C3)C4)[nH]c2c1 | 0.77 (≈ 0.25 µg/mL) | –
Cc1cc(C)c2cc(C(=O)NC34CC5CC(CC(C5)C3)C4)[nH]c2c1 | 0.012 (≈ 0.00387 µg/mL) | Selectivity Index [3]: >16600; Activity [4]: inactive; IC50 (Vero): > 200 µM
Cc1cc(C)c2nc(C(=O)NC3CCCCCC3)[nH]c2c1 | > 224 | –
Cc1cc(C)c2cc(C(=O)NC3CC4CCC3C4)oc2c1 (stereo not given) | 113 (≈ 32 µg/mL) | –
O=[N+]([O-])c1cn2c(n1)OC[C@@H](OCc1ccc(OC(F)(F)F)cc1)C2 [PRETOMANID] | – | MIC90 [6]: 0.04 µM (≈ 0.0144 µg/mL)
Cc1cc(C)c2c(C(=O)NC3CCCCCC3)c[nH]c2c1 | 200 (≈ 56.9 µg/mL) | –
O=C(NC1CCCCCC1)c1cc2c(C(F)(F)F)cc(C(F)(F)F)cc2[nH]1 | 0.64 (≈ 0.251 µg/mL) | –

Compound | MIC90 [1] [µM] | further results
Cc1cc(C)c2cc(C(=O)NCC3CCCCC3)[nH]c2c1 | 0.88 (≈ 0.25 µg/mL) | IC50 (Vero): > 200 µM
O=C(NC12CC3CC(CC(C3)C1)C2)c1cc2cc(Cl)ccc2o1 | ≥ 388 | –
O=C(NC1CCCCCCC1)c1cc2cc(Cl)ccc2o1 | 26 (≈ 7.95 µg/mL) | –
Cc1cc(C)c2cc(C(=O)Nc3ccccc3)[nH]c2c1 | 3.8 (≈ 1 µg/mL) | IC50 (Vero): > 200 µM
O=C(NC1CCCCCCC1)c1cc2c(C(F)(F)F)cc(C(F)(F)F)cc2[nH]1 | 0.04 (≈ 0.0163 µg/mL) | –
Cc1cc(C)c2cc(C(=O)NC34CC5CC(CC(C5)C3)C4)oc2c1 | 3.1 (≈ 1 µg/mL) | –
COc1cc2[nH]c(C(=O)NC3CCCCCCC3)cc2cn1 | 6.6 (≈ 1.99 µg/mL) | –
Cc1cc(C)c2cc(C(=O)Nc3ccncc3)[nH]c2c1 | 240 (≈ 63.7 µg/mL) | –
Cc1cc(C)c2cc(C(=O)N3CCCCC3)[nH]c2c1 | > 499 | –
Cc1cc(C)c2nc(C(=O)NC3C4CC5CC(C4)CC3C5)[nH]c2c1 (stereo not given) | 1.5 (≈ 0.485 µg/mL) | –
Cc1cc(C)c2cc(C(=O)NC3CCCN(C)CC3)[nH]c2c1 (stereo not given) | 428 (≈ 128 µg/mL) | –
O=C(NC1CCCCCCC1)c1cc2c(F)cc(F)cc2[nH]1 | 0.1 (≈ 0.0306 µg/mL) | –
Cc1cc(C)c2cc(C(=O)NC3CC3)[nH]c2c1 | 561 (≈ 128 µg/mL) | –
Cc1ccc(NC(=O)c2cc3ccccc3[nH]2)cc1F | 477 (≈ 128 µg/mL) | –
Cc1cc(C)c2cc(C(=O)NC3CCN(C)CC3)[nH]c2c1 | 448 (≈ 128 µg/mL) | –
Cc1cc(C)c2cc(C(=O)N(C)C3CCCCC3)[nH]c2c1 | 450 (≈ 128 µg/mL) | –
O=C(NC12CC3CC(CC(C3)C1)C2)c1cc2cc(Cl)ccc2[nH]1 | 0.38 (≈ 0.125 µg/mL) | –
Cc1cc(C)c2c(C(=O)NC34CC5CC(CC(C5)C3)C4)c[nH]c2c1 | 200 (≈ 64.5 µg/mL) | –
Cc1cc(C)c2c(C(=O)NC3C4CC5CC(C4)CC3C5)c[nH]c2c1 (stereo not given) | 200 (≈ 64.5 µg/mL) | –
Cc1cc(C)c2nc(C(=O)NC3CCCCCCC3)[nH]c2c1 | 1.7 (≈ 0.509 µg/mL) | –
Cc1cc(C)c2cc(C(=O)NC3CCCCCC3)[nH]c2c1 | 0.055 (≈ 0.0156 µg/mL) | Selectivity Index [3]: >3600; Activity [4]: inactive; MIC90 [5]: 0.11 µM (≈ 0.0313 µg/mL); IC50 (Vero): > 200 µM; Ratio [7]: 5
Cc1cc(C)c2nc(C(=O)NC34CC5CC(CC(C5)C3)C4)[nH]c2c1 | 0.39 (≈ 0.126 µg/mL) | –
